From ChEMBL document CHEMBL1157424, “Alisiaquinones and alisiaquinol, dual inhibitors of Plasmodium falciparum enzyme targets from a New Caledonian deep water sponge” (J Nat Prod, 2008)
Activity calls are given as the source filed them. No cut-off for these calls is given here.

What was measured:
Plasmodium falciparum [1] = assay: Inhibition of Plasmodium falciparum Pfnek1 at 50 uM
Method in brief: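 Kinase reaction in 20 mM Tris/HCl pH 7.5 with 20 mM MgCl2, 2 mM MnCl2, 0.25 µCi [γ-33P]ATP and 5 µg myelin basic protein as substrate. Compounds were tested at 50, 5 and 1 µM with equal DMSO in all reactions. Reactions were stopped in Laemmli buffer and run on SDS gel. Gels were Coomassie-stained, dried, autoradiographed and quantified by phosphorimaging as % remaining activity.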

Plasmodium falciparum [2] = assay: Inhibition of Plasmodium falciparum Pfnek1 at 1 uM
Method in brief: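 Compounds were tested at 50, 5 and 1 µM with equal DMSO in all reactions. Reactions were stopped with Laemmli buffer and run on SDS-PAGE. Remaining activity (%) was quantified by autoradiography and phosphorimaging; no IC50 was determined.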

[3] = Selectivity index ratio of IC50 for human MCF7 cells to IC50 for chloroquine-sensitive Plasmodium falciparum F32; type: functional
Method in brief: (§1)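 The ratio compares the MCF-7 IC50 with the parasite IC50. MCF-7 cells were grown in DMEM with 2 mM L-glutamine and 10% FCS at 37 °C, 5% CO2, and used in exponential growth. They were seeded at 200 000 cells/mL; after 24 h, compounds were added at 0.01–100 µg/mL. Viability was read by [3H]hypoxanthine incorporation and IC50 taken graphically from the curves. Parasite IC50s came from the [3H]hypoxanthine incorporation assay on synchronized cultures.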

Plasmodium falciparum [4] = assay: Antiplasmodial activity against chloroquine-resistant Plasmodium falciparum FcM29 by [3H]hypoxanthine uptake; type: functional, organism-based
Method in brief: (§2)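 Parasites kept in continuous culture per Trager and Jensen (modified) and synchronized every 48 h by 5% D-sorbitol lysis. Growth was read as [3H]hypoxanthine incorporation by the modified Desjardins method.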

Plasmodium falciparum [5] = assay: Antiplasmodial activity against chloroquine-resistant Plasmodium falciparum FcB1 by [3H]hypoxanthine uptake; type: functional, organism-based; method in brief: as §2
Plasmodium falciparum [6] = assay: Antiplasmodial activity against chloroquine-sensitive Plasmodium falciparum F32 by [3H]hypoxanthine uptake; type: functional, organism-based; method in brief: as §2
MCF7 = assay: Cytotoxicity against human MCF7 cells assessed as [3H]hypoxanthine incorporation; type: cell-based
Method in brief: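 MCF-7 cells were grown in DMEM with 2 mM L-glutamine and 10% FCS at 37 °C, 5% CO2. Exponential-phase cells were trypsinized and seeded at 200 000 cells/mL. After 24 h, the medium was replaced with fresh medium containing compound at 0.01–100 µg/mL. Viability was read by [3H]hypoxanthine incorporation, and IC50 was taken graphically from dose-response curves.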

[7] = Selectivity index ratio of IC50 for human MCF7 cells to IC50 for chloroquine-resistant Plasmodium falciparum FcM29; type: functional; method in brief: as §1
[8] = Selectivity index ratio of IC50 for human MCF7 cells to IC50 for chloroquine-resistant Plasmodium falciparum FcB1; type: functional; method in brief: as §1
[9] = system: Plasmodium vinckei petteri; assay: Antiplasmodial activity as reduced parasitaemia at day 5 in Plasmodium vinckei petteri infected CD mice (Mus musculus) at 5 mg/kg/day intraperitoneal dose; type: functional; settings: ip, 120 h
Method in brief: (§3)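 Four-day suppressive test in female CD mice (20 ± 2 g), each infected on day 0 with 10^6 P. vinckei petteri-parasitized erythrocytes in RPMI. Groups of five received ip doses on days 0–3. Controls got RPMI alone. Parasitaemia was counted on Giemsa-stained tail-blood smears (≥5000 erythrocytes). % inhibition = (control − treated)/control × 100.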

[10] = Toxicity in Plasmodium vinckei petteri infected CD mice (Mus musculus) assessed as mortality at 5 mg/kg/day, intraperitoneally measured on day 1; type: organism-based; parameters: route intraperitoneal; settings: in vivo, ip, read-out: INH
Method in brief: (§4)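 4-day suppressive test in female CD mice (20 ± 2 g) infected on day 0 with 10^6 parasitized red cells in RPMI. Groups of five were dosed intraperitoneally on days 0–3 at 5 or 20 mg/kg; reference dosing was 1 or 10 mg/kg, with RPMI-alone controls. Parasitaemia was counted on day-4 Giemsa tail-blood smears. Survival was followed for three additional weeks.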

[11] = Toxicity in Plasmodium vinckei petteri infected CD mice (Mus musculus) assessed as mortality at 5 mg/kg/day, […] measured on day 5; type: organism-based; settings: in vivo, read-out: INH
[12] = Toxicity in Plasmodium vinckei petteri infected CD mice (Mus musculus) assessed as mortality at 5 mg/kg/day, intraperitoneally measured on day 15; type: organism-based; parameters: route intraperitoneal; settings: in vivo, ip, read-out: INH; method in brief: as §4
[13] = Toxicity in Plasmodium vinckei petteri infected CD mice (Mus musculus) assessed as mortality at 20 mg/kg/day, intraperitoneally measured on day 1; type: organism-based; parameters: route intraperitoneal; settings: in vivo, ip, read-out: INH; method in brief: as §4
[14] = Toxicity in Plasmodium vinckei petteri infected CD mice (Mus musculus) assessed as mortality at 20 mg/kg/day, intraperitoneally measured on day 5; type: organism-based; parameters: route intraperitoneal; settings: in vivo, ip, read-out: INH; method in brief: as §4
[15] = Toxicity in Plasmodium vinckei petteri infected CD mice (Mus musculus) assessed as mortality at 20 mg/kg/day, intraperitoneally measured on day 15; type: organism-based; parameters: route intraperitoneal; settings: in vivo, ip, read-out: INH; method in brief: as §4
[16] = system: Plasmodium vinckei petteri; assay: Antiplasmodial activity as reduced parasitaemia at day 5 in Plasmodium vinckei petteri infected CD mice (Mus musculus) at 20 mg/kg/day intraperitoneal dose; type: functional; settings: ip, 120 h; method in brief: as §3
[17] = system: Plasmodium vinckei petteri; assay: Antiplasmodial activity as reduced parasitaemia at day 5 in Plasmodium vinckei petteri infected CD mice (Mus musculus) at 10 mg/kg/day intraperitoneal dose; type: functional; settings: ip, 120 h; method in brief: as §3
[18] = Toxicity in Plasmodium vinckei petteri infected CD mice (Mus musculus) assessed as mortality at 10 mg/kg/day, intraperitoneally measured on day 1; type: organism-based; parameters: route intraperitoneal; settings: in vivo, ip, read-out: INH; method in brief: as §4
[19] = Toxicity in Plasmodium vinckei petteri infected CD mice (Mus musculus) assessed as mortality at 10 mg/kg/day, intraperitoneally measured on day 5; type: organism-based; parameters: route intraperitoneal; settings: in vivo, ip, read-out: INH; method in brief: as §4
[20] = Toxicity in Plasmodium vinckei petteri infected CD mice (Mus musculus) assessed as mortality at 10 mg/kg/day, intraperitoneally measured on day 15; type: organism-based; parameters: route intraperitoneal; settings: in vivo, ip, read-out: INH; method in brief: as §4
[21] = system: Plasmodium vinckei petteri; assay: Antiplasmodial activity as reduced parasitaemia at day 5 in Plasmodium vinckei petteri infected CD mice (Mus musculus) at 1 mg/kg/day intraperitoneal dose; type: functional; settings: ip, 120 h; method in brief: as §3
[22] = Toxicity in Plasmodium vinckei petteri infected CD mice (Mus musculus) assessed as mortality at 1 mg/kg/day, intraperitoneally measured on day 1; type: organism-based; parameters: route intraperitoneal; settings: in vivo, ip, read-out: INH; method in brief: as §4
[23] = Toxicity in Plasmodium vinckei petteri infected CD mice (Mus musculus) assessed as mortality at 1 mg/kg/day, intraperitoneally measured on day 5; type: organism-based; parameters: route intraperitoneal; settings: in vivo, ip, read-out: INH; method in brief: as §4
[24] = Toxicity in Plasmodium vinckei petteri infected CD mice (Mus musculus) assessed as mortality at 1 mg/kg/day, intraperitoneally measured on day 15; type: organism-based; parameters: route intraperitoneal; settings: in vivo, ip, read-out: INH; method in brief: as §4

Structure (SMILES) | Activity (Plasmodium falciparum [1]) | inhibition (Plasmodium falciparum [2]) | Ratio IC50 [3] | IC50 (Plasmodium falciparum [4]) | IC50 (Plasmodium falciparum [5]) | IC50 (Plasmodium falciparum [6]) | IC50 (MCF7) | Ratio IC50 [7] | Ratio IC50 [8] | inhibition in vivo at 5 mg/kg/day [9] | mortality [10] | mortality [11] | mortality [12] | mortality [13] | mortality [14] | mortality [15] | other results
C[C@@]12CCC[C@]3(C)c4cc5c(O)ccc(O)c5cc4C(=O)[C@](O)(OC1)[C@H]23 [ALISIAQUINOL] | Active | 49% | <1 | 7.9 µM | 6.4 µM | 9.9 µM | 1.7 µM |  |  |  |  |  |  |  |  |  | 
C[C@@]12CCC[C@]3(C)c4cc5c(cc4C(=O)[C@](O)(OC1)[C@H]23)C(=O)C=CC5=O [ALISIAQUINONE A] | Active | 41% | 4 | 8.5 µM | 7.4 µM | 9.1 µM | 36 µM | 4 | 5 | 63% | 0% | 0% | 40% | 100% | 100% | 100% | 
COC1=CC(=O)c2cc3c(cc2C1=O)C(=O)[C@]1(O)OC[C@@]2(C)CCC[C@@]3(C)[C@@H]21 [ALISIAQUINONE B] |  |  | <1 | 2.6 µM | 8.4 µM | 7.1 µM | 0.8 µM |  |  |  |  |  |  |  |  |  | 
C[C@@]12CCC[C@]3(C)c4cc5c(cc4C(=O)[C@](O)(OC1)[C@H]23)C(=O)C1=C(NCCS1(=O)=O)C5=O [ALISIAQUINONE C] |  |  | 270 | 0.08 µM | 0.21 µM | 0.15 µM | 41 µM | 500 | 200 | 36% | 0% | 0% | 60% | 60% | 80% | 100% | Activity (Plasmodium falciparum [2]): inactive; inhibition in vivo at 20 mg/kg/day [16]: 42%
CCN(CC)CCCC(C)Nc1ccnc2cc(Cl)ccc12 (stereo not drawn) [CHLOROQUINE] |  |  |  |  |  |  | 12 µM |  |  |  |  |  |  |  |  |  | inhibition in vivo at 10 mg/kg/day [17]: 100%; mortality [18]: 0%; mortality [19]: 0%; mortality [20]: 0%; inhibition in vivo at 1 mg/kg/day [21]: 0%; mortality [22]: 0%; mortality [23]: 0%; mortality [24]: 100%
